{"data": "Experimental data from different studies", "CYP3A7": "Cytochrome P450 3A7 (CYP3A7, Homo sapiens, UniProt P24462)"}
{"SMILES": "N#Cc1cnn2c(NC3CC3)cc(Nc3ccc(N4CCC[C@H](N)C4)c(-n4cnnc4)c3)nc12", "assay": "metabolic stability", "test system": "male CD-1 mouse, liver microsomes", "conditions": "5 µM, 30 min, pH 7.4", "endpoint": "compound remaining", "result": "98%"}
{"SMILES": "COC[C@H]1C[C@@H](c2ncc(-c3ccc4c(c3)COc3cc5c(ccc6nc([C@@H]7CC[C@H](C)N7C(=O)[C@@H](NC(=O)OC)C(C)C)[nH]c65)cc3-4)[nH]2)N(C(=O)[C@H](NC(=O)OC)c2ccccc2)C1", "target or system": "CYP3A7", "assay": "enzyme activity, inhibitor, fluorescence", "conditions": "20 µM, 10 min, pH 7.4", "endpoint": "inhibition", "result": "≥ 50%"}
{"SMILES": "Oc1ccccc1/C=N/c1c(-c2ccccc2)nc2ccc(Cl)cn12", "target or system": "MT4", "assay": "cell growth or viability, MTT", "conditions": "5 days", "endpoint": "CC50", "result": "17.9 µg/mL"}
{"SMILES": "N#Cc1cnn2c(Nc3cn(CCN4CCOCC4)cn3)cc(Nc3cccc(-n4cnnc4)c3)nc12", "assay": "metabolic stability", "test system": "male CD-1 mouse, liver microsomes", "conditions": "5 µM, 30 min, pH 7.4", "endpoint": "compound remaining", "result": "81%"}
{"SMILES": "Cc1cnc(C(=O)N[C@H]2CCCCC/C=C\\[C@@H]3C[C@@]3(C(=O)NS(=O)(=O)C3CC3)NC(=O)[C@@H]3C[C@@H](Oc4nc5ccccc5c5ccccc45)CN3C2=O)cn1", "target or system": "CYP3A7", "assay": "enzyme activity, inhibitor", "conditions": "pH 7.4, with preincubation", "endpoint": "KI (inactivation)", "result": "4.66 µM"}
{"SMILES": "N#Cc1cnn2c(Nc3cn(CCN4CCCC4)cn3)cc(Nc3cccc(-n4cnnc4)c3)nc12", "assay": "metabolic stability", "test system": "male CD-1 mouse, liver microsomes", "conditions": "5 µM, 30 min, pH 7.4", "endpoint": "compound remaining", "result": "67%"}
{"SMILES": "N#C[C@@]12C[C@@H]1[C@@H](n1cnc3c(N[C@@H](C4CCC4)C4CC4)nc(I)nc31)[C@H](O)[C@@H]2O", "assay": "metabolic stability", "test system": "rat, liver microsomes", "conditions": "1 h", "endpoint": "compound remaining", "result": "72.9%"}
{"SMILES": "C=C[C@@H]1C[C@]1(NC(=O)[C@@H]1C[C@@H](Oc2ncc(OC)c3ccc(Cl)cc23)CN1C(=O)[C@@H](NC(=O)OC(C)(C)C)C(C)(C)C)C(=O)NS(=O)(=O)C1CC1", "target or system": "CYP3A7", "assay": "enzyme activity, inhibitor, fluorescence", "conditions": "20 µM, 10 min, pH 7.4", "endpoint": "inhibition", "result": "≥ 50%"}
{"SMILES": "O=c1[nH]cnc2c1ncn2[C@H]1CC[C@@H](CO)O1", "target or system": "MT4", "assay": "cell growth or viability, MTT", "conditions": "5 days", "endpoint": "CC50", "result": "> 50 µg/mL"}
{"SMILES": "Cc1ccc(Cn2cc(C(=O)NN)c(=O)c3cc(Oc4ccccc4)ccc32)cc1", "assay": "metabolic stability", "test system": "male rat, liver microsomes", "conditions": "1 µM, 30 min", "endpoint": "compound remaining", "result": "> 99%"}
{"SMILES": "N#Cc1cnn2c(NC3CC3)cc(Nc3cc(-n4cnnc4)ccc3F)nc12", "assay": "metabolic stability", "test system": "male CD-1 mouse, liver microsomes", "conditions": "5 µM, 30 min, pH 7.4", "endpoint": "compound remaining", "result": "100%"}
{"SMILES": "O=[N+]([O-])c1ccc(/C=N/c2c(-c3ccccc3)nc3ccc(Cl)cn23)cc1", "target or system": "MT4", "assay": "cell growth or viability, MTT", "conditions": "5 days", "endpoint": "CC50", "result": "> 125 µg/mL"}
